Measured values as given in ChEMBL document CHEMBL5107946, “SF5- and SCF3-substituted tetrahydroquinoline compounds as potent bactericidal agents against multidrug-resistant persister Gram-positive bacteria” (RSC Med Chem, 2021).
In brackets after ≈: the same amount, converted by molar mass. Activity calls are given as the source filed them.

What was measured:
Staphylococcus aureus [1] = test: Antibacterial activity against Staphylococcus aureus ATCC 25923 assessed as bacterial growth inhibition at 16 ug/ml incubated for 18 to 20 hrs by CLSI based broth microdilution assay; format: functional, organism-based; conditions: dose 16.0 µg/ml, time 18-20 hrs
Procedure, shortened: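 Single-concentration screen at 16 μg mL−1 final. Overnight TSB culture was diluted 1:1000 in cation-adjusted MHB and grown to early exponential phase. 1 mL of culture was added to compound in glass tubes and incubated overnight at 37 °C. OD600 was read and normalized to the DMSO control after subtracting medium-only OD.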

Staphylococcus aureus [2] = test: Antibacterial activity against methicillin-resistant Staphylococcus aureus USA300 assessed as bacterial growth inhibition incubated for 18 to 20 hrs by CLSI based broth microdilution assay; format: functional; conditions: time 18-20 hrs
Procedure, shortened: (§1)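 CLSI broth microdilution; compounds and control antibiotics made up at 10 mg mL−1 in DMSO (stock), serially diluted 1:2 across the plate. Inoculum adjusted to 0.5 McFarland, then diluted 1:100 into wells. Plates incubated static at 37 °C for 18–20 h before MIC read.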

Enterococcus faecalis [3] = test: Antibacterial activity against Enterococcus faecalis ATCC 29212 assessed as bacterial growth inhibition incubated for 18 to 20 hrs by CLSI based broth microdilution assay; format: functional; conditions: time 18-20 hrs; procedure, shortened: as §1
Staphylococcus aureus [4] = test: Antibacterial activity against methicillin-resistant Staphylococcus aureus ATCC 33592 assessed as bacterial growth inhibition incubated for 18 to 20 hrs by CLSI based broth microdilution assay; format: functional; conditions: time 18-20 hrs; procedure, shortened: as §1
Enterococcus faecium [5] = test: Antibacterial activity against vancomycin-resistant Enterococcus faecium ATCC 700221 assessed as bacterial growth inhibition incubated for 18 to 20 hrs by CLSI based broth microdilution assay
Listeria monocytogenes = test: Antibacterial activity against Listeria monocytogenes ATCC 19115 assessed as bacterial growth inhibition incubated for 18 to 20 hrs by CLSI based broth microdilution assay; format: functional; conditions: time 18-20 hrs
Procedure, shortened: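 MIC by CLSI broth microdilution. Compounds were made as 10 mg mL−1 DMSO stocks and serially diluted 1:2. Inoculum was set to 0.5 McFarland and diluted 1:100 into the wells. Plates were incubated static at 37 °C for 18–20 h before reading the MIC.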

Enterococcus faecalis [6] = test: Antibacterial activity against vancomycin-resistant Enterococcus faecalis ATCC 51575 assessed as bacterial growth inhibition incubated for 18 to 20 hrs by CLSI based broth microdilution assay; format: functional; conditions: time 18-20 hrs; procedure, shortened: as §1
Staphylococcus aureus [7] = test: Antibacterial activity against Staphylococcus aureus ATCC 25923 assessed as bacterial growth inhibition incubated for 18 to 20 hrs by CLSI based broth microdilution assay; format: functional; conditions: time 18-20 hrs; procedure, shortened: as §1
Enterococcus faecalis [8] = test: Bactericidal activity against Enterococcus faecalis ATCC 29212 assessed as reduction in colony forming unit incubated for 20 hrs; format: functional
Procedure, shortened: (§2)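 Follows the broth microdilution MIC plate. 4 μL taken from each well without growth, spotted in duplicate on tryptic soy agar and incubated static at 37 °C for 20 h. MBC taken as the concentration giving 99.9% reduction in CFU.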

Enterococcus faecium [9] = test: Bactericidal activity against vancomycin-resistant Enterococcus faecium ATCC 700221 assessed as reduction in colony forming unit incubated for 20 hrs; conditions: ATCC 700221, 20 h
Enterococcus faecalis [10] = test: Bactericidal activity against vancomycin-resistant Enterococcus faecalis ATCC 51575 assessed as reduction in colony forming unit incubated for 20 hrs; format: functional; procedure, shortened: as §2
Staphylococcus aureus [11] = test: Bactericidal activity against methicillin-resistant Staphylococcus aureus ATCC 33592 assessed as reduction in colony forming unit incubated for 20 hrs; format: functional; procedure, shortened: as §2
Staphylococcus aureus [12] = test: Bactericidal activity against methicillin-resistant Staphylococcus aureus USA300 assessed as reduction in colony forming unit incubated for 20 hrs; format: functional; procedure, shortened: as §2
Staphylococcus aureus [13] = test: Bactericidal activity against Staphylococcus aureus ATCC 25923 assessed as reduction in colony forming unit incubated for 20 hrs; format: functional; procedure, shortened: as §2
Cell membrane [14] = test: Induction of cell membrane disruption in persister Staphylococcus aureus ATCC 25923 at 32 ug/ml incubated for 6 hrs by scanning electron microscopy; conditions: dose 32.0 µg/ml
Cell membrane [15] = test: Induction of cell membrane permeability in Staphylococcus aureus ATCC 25923 at 4 ug/ml by DiOC2 dye based flow cytometry assay; conditions: dose 4.0 µg/ml
Procedure, shortened: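 Flow cytometry on S. aureus ATCC 25923 grown in TSB to exponential phase (OD600 0.2–0.3), then treated. Cells were washed twice in PBS and resuspended in buffer. To-PRO 3 iodide (red) and DiOC2 (green) were added and samples analysed immediately. The red/green ratio was used as the permeabilization readout, with bithionol 4 μg mL−1 as positive control.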

Staphylococcus aureus [16] = test: Antibacterial activity against methicillin-resistant Staphylococcus aureus USA300 assessed as fold increase in MIC incubated for 30 days by resistance development based broth microdilution assay; format: functional; conditions: time 30 day
Procedure, shortened: (§3)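 Multi-step resistance selection over 30 days. MIC determined first. Each day, 5 μL from the turbid well just below the MIC was diluted 1:1000 in CA-MHB and used as inoculum for the next broth microdilution MIC. Resistance defined as a rise of more than four-fold over the starting MIC.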

Staphylococcus aureus [17] = test: Antibacterial activity against methicillin-resistant Staphylococcus aureus ATCC 33592 assessed as fold increase in MIC incubated for 30 days by resistance development based broth microdilution assay; format: functional; conditions: time 30 day; procedure, shortened: as §3
Staphylococcus aureus [18] = test: Antibacterial activity against methicillin-resistant Staphylococcus aureus ST239 (ARLG 1644) assessed as bacterial growth inhibition incubated for 18 to 20 hrs by CLSI based broth microdilution assay; format: functional; conditions: time 18-20 hrs; procedure, shortened: as §1
Staphylococcus aureus [19] = test: Antibacterial activity against methicillin-resistant Staphylococcus aureus ST1312 (ARLG 1649) assessed as bacterial growth inhibition incubated for 18 to 20 hrs by CLSI based broth microdilution assay; format: functional; conditions: time 18-20 hrs; procedure, shortened: as §1
Staphylococcus aureus [20] = test: Antibacterial activity against methicillin-resistant Staphylococcus aureus ST239 (ARLG 1665) assessed as bacterial growth inhibition incubated for 18 to 20 hrs by CLSI based broth microdilution assay; format: functional; conditions: time 18-20 hrs; procedure, shortened: as §1
Staphylococcus aureus [21] = test: Antibacterial activity against methicillin-resistant Staphylococcus aureus ST239 (ARLG 1663) assessed as bacterial growth inhibition incubated for 18 to 20 hrs by CLSI based broth microdilution assay; format: functional; conditions: time 18-20 hrs; procedure, shortened: as §1

SMILES	Activity (Staphylococcus aureus [1])	MIC (Enterococcus faecalis [3]) [µg/mL]	MIC (Enterococcus faecium [5]) [µg/mL]	MIC (Listeria monocytogenes) [µg/mL]	MIC (Enterococcus faecalis [6]) [µg/mL]	MIC (Staphylococcus aureus [7]) [µg/mL]	also measured
CC(C)Oc1ccc2c(c1)[C@H]1[C@@H]3CC[C@@H](C3)[C@H]1[C@H](c1c[nH]nc1C(F)(F)F)N2	Active	–	–	–	–	–	–
FC(F)(F)c1n[nH]cc1-c1nc2ccc(S(F)(F)(F)(F)F)cc2c2c1[C@H]1CC[C@@H]2C1	Active	8 (≈ 17.6 µM)	8 (≈ 17.6 µM)	8 (≈ 17.6 µM)	8 (≈ 17.6 µM)	4 (≈ 8.78 µM)	MIC (Staphylococcus aureus [2]): 8 µg/mL (≈ 17.6 µM); MIC (Staphylococcus aureus [4]): 8 µg/mL (≈ 17.6 µM)
CC(=O)NC[C@H]1CN(c2ccc(N3CCOCC3)c(F)c2)C(=O)O1 [LINEZOLID]	–	–	–	2 (≈ 5.93 µM)	–	–	MBC (Enterococcus faecalis [8]): 64 µg/mL (≈ 190 µM); MBC (Enterococcus faecium [9]): > 128 µg/mL; MBC (Enterococcus faecalis [10]): > 128 µg/mL; MBC (Staphylococcus aureus [11]): 64 µg/mL (≈ 190 µM); MBC (Staphylococcus aureus [12]): 64 µg/mL (≈ 190 µM); MBC (Staphylococcus aureus [13]): 64 µg/mL (≈ 190 µM)
FC(F)(F)c1n[nH]cc1[C@@H]1Nc2ccccc2[C@H]2[C@@H]3CC[C@@H](C3)[C@H]21	Active	–	–	–	–	–	–
FC(F)Oc1ccc2c(c1)[C@H]1[C@@H]3CC[C@@H](C3)[C@H]1[C@H](c1c[nH]nc1C(F)(F)F)N2	Active	–	–	–	–	–	–
FS(F)(F)(F)(F)c1ccc2c(c1)[C@H]1[C@@H]3CC[C@@H](C3)[C@H]1[C@H](c1cn[nH]c1)N2	Active	–	–	–	–	16 (≈ 40.9 µM)	–
O=C(O)c1ccc([C@@H]2Nc3ccc(S(F)(F)(F)(F)F)cc3[C@H]3[C@@H]4CC[C@@H](C4)[C@H]32)cc1	Active	4 (≈ 8.98 µM)	4 (≈ 8.98 µM)	4 (≈ 8.98 µM)	4 (≈ 8.98 µM)	4 (≈ 8.98 µM)	MIC (Staphylococcus aureus [2]): 16 µg/mL (≈ 35.9 µM); MIC (Staphylococcus aureus [4]): 4 µg/mL (≈ 8.98 µM)
Oc1c(Cl)cc(Cl)cc1Sc1cc(Cl)cc(Cl)c1O	–	–	–	–	–	–	Activity (Cell membrane [14]): Active; Activity (Cell membrane [15]): Active
FC(F)(F)c1ccc2c(c1)N[C@@H](c1c[nH]nc1C(F)(F)F)[C@@H]1[C@H]3CC[C@H](C3)[C@H]21	Active	8 (≈ 19.9 µM)	8 (≈ 19.9 µM)	8 (≈ 19.9 µM)	8 (≈ 19.9 µM)	4 (≈ 9.97 µM)	MIC (Staphylococcus aureus [2]): 8 µg/mL (≈ 19.9 µM); MIC (Staphylococcus aureus [4]): 8 µg/mL (≈ 19.9 µM)
CN[C@H](CC(C)C)C(=O)N[C@H]1C(=O)N[C@@H](CC(N)=O)C(=O)N[C@H]2C(=O)N[C@H]3C(=O)N[C@H](C(=O)N[C@H](C(=O)O)c4cc(O)cc(O)c4-c4cc3ccc4O)[C@H](O)c3ccc(c(Cl)c3)Oc3cc2cc(c3O[C@@H]2O[C@H](CO)[C@@H](O)[C@H](O)[C@H]2O[C@H]2C[C@](C)(N)[C@H](O)[C@H](C)O2)Oc2ccc(cc2Cl)[C@H]1O [VANCOMYCIN]	–	2 (≈ 1.38 µM)	> 128	1 (≈ 0.69 µM)	> 128	–	MBC (Enterococcus faecalis [8]): 2 µg/mL (≈ 1.38 µM); MBC (Enterococcus faecium [9]): > 128 µg/mL; MBC (Enterococcus faecalis [10]): > 128 µg/mL; MBC (Staphylococcus aureus [11]): 2 µg/mL (≈ 1.38 µM); MBC (Staphylococcus aureus [12]): 2 µg/mL (≈ 1.38 µM); MBC (Staphylococcus aureus [13]): 2 µg/mL (≈ 1.38 µM)
FC(F)(F)Sc1ccc2c(c1)[C@H]1[C@@H]3CC[C@@H](C3)[C@H]1[C@H](c1c[nH]nc1C(F)(F)F)N2	Active	8 (≈ 18.5 µM)	4 (≈ 9.23 µM)	4 (≈ 9.23 µM)	8 (≈ 18.5 µM)	4 (≈ 9.23 µM)	MIC (Staphylococcus aureus [2]): 4 µg/mL (≈ 9.23 µM); MIC (Staphylococcus aureus [4]): 2 µg/mL (≈ 4.61 µM)
O=C(O)c1cn(C2CC2)c2cc(N3CCNCC3)c(F)cc2c1=O [CIPROFLOXACIN]	–	–	–	–	–	–	fold change (FC) (Staphylococcus aureus [16]): 16; fold change (FC) (Staphylococcus aureus [17]): 64
Cc1onc(-c2ccccc2)c1C(=O)N[C@@H]1C(=O)N2[C@@H]1SC(C)(C)[C@@H]2C(=O)O [OXACILLIN]	–	–	–	–	–	–	MIC (Staphylococcus aureus [18]): 512 µg/mL (≈ 1280 µM); MIC (Staphylococcus aureus [19]): 256 µg/mL (≈ 638 µM); MIC (Staphylococcus aureus [20]): 512 µg/mL (≈ 1280 µM); MIC (Staphylococcus aureus [21]): 256 µg/mL (≈ 638 µM)
FC(F)(F)Oc1ccc2c(c1)[C@H]1[C@@H]3CC[C@@H](C3)[C@H]1[C@H](c1c[nH]nc1C(F)(F)F)N2	Active	8 (≈ 19.2 µM)	4 (≈ 9.58 µM)	4 (≈ 9.58 µM)	8 (≈ 19.2 µM)	4 (≈ 9.58 µM)	MIC (Staphylococcus aureus [2]): 8 µg/mL (≈ 19.2 µM); MIC (Staphylococcus aureus [4]): 4 µg/mL (≈ 9.58 µM)
FS(F)(F)(F)(F)c1ccc2c(c1)[C@H]1[C@@H]3CC[C@@H](C3)[C@H]1[C@H](c1c[nH]cn1)N2	Active	–	–	–	–	8 (≈ 20.4 µM)	–
C/C(=C\C(=O)OCCCCCCCCC(=O)O)C[C@@H]1OC[C@H](C[C@@H]2O[C@H]2[C@@H](C)[C@H](C)O)[C@@H](O)[C@H]1O [MUPIROCIN]	–	–	–	–	–	–	fold change (FC) (Staphylococcus aureus [17]): >250
Fc1ccc2c(c1)[C@H]1[C@@H]3CC[C@@H](C3)[C@H]1[C@H](c1c[nH]nc1C(F)(F)F)N2	Active	–	–	–	–	–	–
